# Assay outcomes: PubChem, Johns Hopkins Ion Channel Center
# TRPC4 inh = inhibitors of mouse TRPC4 channel; HEK293 TRPC4beta/mu-opioid, DAMGO-evoked Fluo4 calcium flux; hits give low values; B-score at 10 µM; Q9QUQ5; 300,000 compounds, 0.39% hits;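 active means B-score over 3 SD under the library average, no early fluorescence shift, positive overall ratio signal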
# Target sequence (Q9QUQ5 whole entry, looked up): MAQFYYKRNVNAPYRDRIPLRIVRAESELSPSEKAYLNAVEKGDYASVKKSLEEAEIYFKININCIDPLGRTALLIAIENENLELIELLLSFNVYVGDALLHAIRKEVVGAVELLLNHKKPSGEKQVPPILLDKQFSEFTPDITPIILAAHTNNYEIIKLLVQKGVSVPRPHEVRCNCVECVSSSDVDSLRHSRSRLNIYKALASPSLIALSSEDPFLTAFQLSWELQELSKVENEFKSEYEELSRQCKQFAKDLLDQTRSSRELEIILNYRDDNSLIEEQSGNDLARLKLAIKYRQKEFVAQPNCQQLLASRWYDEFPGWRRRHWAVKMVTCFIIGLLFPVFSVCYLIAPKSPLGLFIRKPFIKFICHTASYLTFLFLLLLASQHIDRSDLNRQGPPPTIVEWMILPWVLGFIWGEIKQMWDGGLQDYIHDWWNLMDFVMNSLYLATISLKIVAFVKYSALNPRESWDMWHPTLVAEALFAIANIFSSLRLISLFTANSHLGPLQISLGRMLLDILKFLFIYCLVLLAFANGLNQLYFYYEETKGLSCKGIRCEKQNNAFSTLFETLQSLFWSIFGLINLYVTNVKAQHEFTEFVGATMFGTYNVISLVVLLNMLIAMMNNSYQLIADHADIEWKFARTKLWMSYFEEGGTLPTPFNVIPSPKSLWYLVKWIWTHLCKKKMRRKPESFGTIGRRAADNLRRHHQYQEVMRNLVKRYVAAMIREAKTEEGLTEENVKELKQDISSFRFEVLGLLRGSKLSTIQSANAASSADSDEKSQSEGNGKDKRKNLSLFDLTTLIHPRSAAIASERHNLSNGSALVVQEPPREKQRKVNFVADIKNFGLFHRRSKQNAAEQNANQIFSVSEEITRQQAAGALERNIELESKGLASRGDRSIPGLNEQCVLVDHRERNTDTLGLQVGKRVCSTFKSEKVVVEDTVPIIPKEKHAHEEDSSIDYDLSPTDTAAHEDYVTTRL
#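 Material: HEK293 cells with stable TRPC4beta plus mu-opioid receptor expression / Probe or stimulus: DAMGO in two steps, submaximal then maximal / Compound: single concentration per test compound / Technique: kinetic Fluo4 fluorescence imaging of calcium influx / Read-out: per-well B score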
# TRPC6 act = mouse TRPC6 channel activation; Q61143; HEK293-TRPC6 membrane potential dye fluorescence; hits give high values; B-score at 10 µM; 310,000 compounds, 0.13% hits; AID 2550;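 active means B-score of the integrated fluorescence ratio above library mean plus 3 SD, and starting fluorescence ratio within library mean plus 5 SD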;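 further: higher score means more depolarization so channel activation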
# TRPC6 inh = mouse TRPC6 channel inhibition; HEK293-TRPC6, membrane potential dye, ACh-evoked depolarization; hits give low values; B-score at 10 µM; 310,000 compounds, 1.1% hits; Q61143;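 active means B-score under library mean minus 3 SD, initial fluorescence not abnormally high, positive integrated signal ratio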;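 further: B-score derived from integrated fluorescence ratio over the kinetic read; more negative B-score means stronger inhibition of depolarization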
# TRPC4 PAM = allosteric potentiators of mouse TRPC4 channel; Q9QUQ5; HEK293 TRPC4beta/mu-opioid, DAMGO EC20, Fluo-4 Ca2+ flux; hits give high values; B-score at 10 µM; 310,000 compounds, 0.42% hits; AID 2227;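 active means B-score of calcium response area above 5 SD of library B-scores, with initial fluorescence ratio within 5 SD of library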;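 further: B-score of integrated fluorescence ratio over time as area under calcium response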
# TRPC4 agonist = TRPC4 (mouse) channel activation | B-score at 10 µM | HEK293 TRPC4beta/mu-opioid, Fluo4 calcium fluorescence; hits give high values | 310,000 compounds, 0.49% hits | Q9QUQ5;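 active means B-score above 5 SD of library B-scores, and initial fluorescence ratio not above library mean plus 5 SD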;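 further: positive B-score marks a calcium rise read as TRPC4 activation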
#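 Assay system: HEK293 cells stably co-expressing mouse TRPC4beta and mu-opioid receptor / Timing: Fluo4 dye loading 45 min at room temperature, 110 s recording / Signal: Fluo4 calcium-sensitive dye fluorescence, kinetic, 1 Hz baseline / Read-out: integrated baseline-normalised fluorescence ratio, converted to per-well B score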
# TRPC4 sel inh 2 = second check of whether TRPC6 inhibitors also affect mouse TRPC4 | shares compounds with TRPC6 inh | 920 compounds, 42% hits | inhibition, % at 10 µM | AID 2776 | HEK293 TRPC4/MOR, membrane potential dye fluorescence; channel activated by saturating DAMGO dose;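 active means compounds whose fluorescence signal differed from control wells by over 3 SD, either direction, in both duplicate plates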
# TRPC4 spec = tests whether TRPC6 inhibitors also affect mouse TRPC4. shares compounds with TRPC6 inh. HEK293 TRPC4/mu-opioid, membrane potential fluorescence. activity change, negative = inhibition, % at 10 µM. 920 compounds, 61% hits;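 active means rise or fall in signal beyond 3 SD of buffer-only wells in both replicate plates, either sign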;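 further: integrated kinetic ratio of fluorescence range over baseline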
# HEK293 MPD ctr 2-1 = second check of TRPC6 inhibitor effects in parental HEK293 cells. shares compounds with TRPC6 inh. parental HEK293 membrane potential dye fluorescence; maximal acetylcholine challenge after compound addition. signal change vs control, % at 10 µM. 920 compounds, 31% hits. AID 2779;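 active means membrane potential signal moving either way by over 3 SD of the maximum-effect control, in both duplicate plates, meaning non-specific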
# HEK293 MPD ctr-1 = checks TRPC6 inhibitor effects in parental HEK293 cells. 920 compounds, 60% hits. shares compounds with TRPC6 inh. membrane potential signal change, % at 10 µM. parental HEK293 membrane potential dye fluorescence. AID 2780;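 active means membrane potential signal shifting up or down by more than 3 SD of buffer-only wells, on both duplicate plates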
# HEK293 MPD ctr-2 = parental HEK293 nonspecific activity of TRPC6 modulators. membrane potential dye fluorescence. membrane potential signal change, % at 10 µM. shares compounds with TRPC6 inh. 2,400 compounds, 51% hits;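 active means membrane potential signal moves up or down beyond 5 SD from buffer-only wells, on both duplicate plates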
# HEK293 MPD ctr 2-2 = second check of TRPC6 modulator effects in parental HEK293 cells. 2,400 compounds, 14% hits. AID 488926. membrane potential dye fluorescence; after compound, maximal acetylcholine stimulation. shares compounds with TRPC6 inh. inhibition, % at 10 µM;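 active means membrane potential signal drops by more than 5 SD from the mean control signal, in both duplicate plates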;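 further: plate controls were acetylcholine ECmax control wells for no effect and buffer only wells for full effect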
# TRPC4/MOR mod = tests whether TRPC6 modulators also affect mouse TRPC4. AID 488927. percent change from control (negative = decrease, positive = increase), % at 10 µM. shares compounds with TRPC6 inh. 2,400 compounds, 69% hits. HEK293 TRPC4/mu-opioid, membrane potential fluorescence;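 active means membrane potential signal moved up or down beyond 5 SD of buffer control wells, in both duplicate plates, actives on both sides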;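 further: plate controls were assay buffer wells for no effect and DAMGO maximal-effect wells for full effect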
# TRPC4 ctr inh 2 = second selectivity test of TRPC6 modulators against mouse TRPC4. shares compounds with TRPC6 inh. HEK293 TRPC4/mu-opioid, membrane potential dye fluorescence; stimulated with maximal-effect DAMGO. inhibition, % at 10 µM. 2,400 compounds, 55% hits. AID 488928;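 active means drop in membrane potential signal beyond 5 SD of the control wells in both duplicate plates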;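 further: TRPC4 counter screen for TRPC6 hits run under conditions tuned for TRPC6 not TRPC4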
# TRPC6 block conf = confirmation of mouse TRPC6 inhibitors; shares compounds with TRPC6 inh; HEK293-TRPC6, membrane potential dye, ACh-evoked depolarization; inhibition, % at 10 µM; 3,300 compounds, 43% hits;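 active means fluorescence ratio falls more than 5 SD below the full-stimulation control mean, in both duplicate runs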;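 further: integrated fluorescence ratio of peak minus minimum over baseline after agonist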
# TRPC6 act conf = confirmation of mouse TRPC6 activators; shares compounds with TRPC6 inh; HEK293-TRPC6 membrane potential dye fluorescence, FDSS; activation, % at 10 µM; 2,800 compounds, 11% hits; AID 488961;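 active means ratio signal rise beyond 5 SD above unstimulated control wells' mean, seen in both duplicate runs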;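 further: plate controls were buffer EC0 wells for no effect and acetylcholine ECmax response for full effect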
# The depositor's hits bear a star; i = inactive; x = no result shown; + = active, no number. In the library only some 2.3% were active in any assay of this set; here they are far more common.
SMILES,TRPC4 inh,TRPC6 act,TRPC6 inh,TRPC4 PAM,TRPC4 agonist,HEK293 MPD ctr-2,HEK293 MPD ctr 2-2,TRPC4/MOR mod,TRPC4 ctr inh 2,TRPC6 block conf,TRPC6 act conf,others
COc1cccc(OCc2cc(C(=O)N(Cc3ccccc3)CC3CC3)no2)c1,i,i,-5.2*,i,i,131%*,i,26%*,i,i,x,
O=C(CCN1CCN(c2ccccc2F)CC1)Nc1cccc(F)c1,i,i,i,i,i,x,x,x,x,x,x,
COC(=O)c1sc2nc(-c3ccccc3)nc(N3CCN(C)CC3)c2c1C,i,i,-5.4*,i,i,-122%*,i,-29%*,i,i,i,
CCCc1[nH]nc2c1C(Cc1ccccc1)C(C#N)=C(N)O2 (stereo unspecified),i,i,i,i,i,x,x,x,x,x,x,
CCc1ccc(C(=O)N2CCCN(C)CC2)s1,i,i,i,i,i,x,x,x,x,x,x,
Cc1ccc(CN2C(=O)CSc3ccc(C(=O)NCCN4CCOCC4)cc32)cc1,i,i,i,i,i,x,x,x,x,x,x,
CCN(CC(=O)Nc1c(F)cccc1F)C(=O)CNC(=O)c1ccc(Br)o1,i,i,i,i,i,x,x,x,x,x,x,
COC(=O)c1sccc1NC(=S)N1CCN(C)CC1,i,i,i,i,50*,x,x,x,x,x,x,
CN1CCN(c2ccc(C(=O)c3ccc(Br)cc3)cc2[N+](=O)[O-])CC1,i,i,-5.9*,i,i,i,i,-13%*,43%*,i,i,
CCCCN(C)CC(O)Cn1cc(/C=C/C(=O)c2cccs2)c2ccccc21 (stereo unspecified),i,i,i,i,i,x,x,x,x,x,x,
Cc1cc2c(Nc3ccc(C(=O)O)cc3)ncnc2s1,i,i,i,i,i,x,x,x,x,x,x,
O=C(/C=C/c1cn(CC(O)CN2CCCCCC2)c2ccccc12)c1cccs1 (stereo unspecified),i,i,-6.1*,i,i,652%*,i,-21%*,88%*,62%*,i,
COc1cc(C(=O)n2nc(C)cc2C)ccc1O,i,i,i,i,i,x,x,x,x,x,x,
CC(C)(C)c1ccc(OC(=O)CN2C(=O)C3C4CCC(C4)C3C2=O)cc1 (stereo unspecified),i,i,-5.9*,i,i,i,i,i,i,i,i,
O=C(NCCCn1ccnc1)C1c2ccccc2Oc2ccccc21,i,i,-6*,i,i,i,i,32%*,i,i,i,
COc1ccc(C2=CSC3=NCCN23)cc1Br,i,i,-5.2*,i,i,i,i,i,36%*,i,i,
CCOC(=O)c1c(CSc2ccc(C)cc2)n(C)c2cc(Br)c(O)c(CN(C)C)c12,i,i,-5.9*,i,i,i,i,i,64%*,47%*,i,
CC(C)(C)NC(=O)C(c1ccc(O)cc1)N(Cc1ccco1)C(=O)CCC(=O)Nc1ccccn1 (stereo unspecified),i,i,i,i,i,x,x,x,x,x,x,
COc1ccc(-c2[nH]c3ccccc3c2SCCN)cc1,i,i,-8.7*,i,i,x,x,x,x,74%*,i,TRPC4 sel inh 2=45%*;TRPC4 spec=-16%*;HEK293 MPD ctr 2-1=i;HEK293 MPD ctr-1=-262%*
O=C(O)c1ccccc1N/N=C/c1cc(Br)cc(Br)c1O,-9*,i,-6.5*,i,i,i,i,-11%*,74%*,i,i,
NC(=NCCc1c[nH]c2ccccc12)NC(=O)c1ccc(F)cc1,i,i,-6.5*,i,i,i,i,i,54%*,44%*,i,
CCCCCc1nc2sc3c(c2c(=O)n1NC(=O)c1ccc([N+](=O)[O-])cc1)CC(C)(C)OC3,i,i,-5.7*,i,i,i,i,i,64%*,56%*,i,
Cc1ccc(C23CC4CC(CC(CN)(C4)C2)C3)cc1,i,i,-7.5*,i,i,x,x,x,x,i,i,TRPC4 sel inh 2=42%*;TRPC4 spec=-11%*;HEK293 MPD ctr 2-1=i;HEK293 MPD ctr-1=-176%*
COc1ccc(N(Cc2ccccc2)S(=O)(=O)c2cc(C(=O)O)ccc2Cl)cc1,i,25*,i,i,i,190%*,i,42%*,i,i,148%*,
COCCCN1C(=O)c2ccc(C(=O)OCC(=O)N3CCN(c4ccccc4)CC3)cc2C1=O,i,i,i,i,i,x,x,x,x,x,x,
S=C(NCc1ccc(Cl)cc1)N1CCN(c2ccccn2)CC1,i,i,i,i,i,x,x,x,x,x,x,
COc1ccc(CNCc2ccc3c(c2)OCO3)c(OC)c1OC,i,i,i,i,i,x,x,x,x,x,x,
CCOc1ccc(C(=O)NCC(=O)N2CCC3CCCCC3C2)cc1OCC (stereo unspecified),i,i,i,i,i,x,x,x,x,x,x,
COC(=O)c1ccc(N2CCc3ccccc32)c([N+](=O)[O-])c1,i,i,-5.3*,i,i,i,i,-16%*,40%*,i,i,
